Reference: EPA's CvTdb concentration-time database
One block for each molecule: values may come before it.

Assays:
[1] = tested on: Rat; assay: concentration in plasma after dosing; details: dosed: Wyeth-14643, 2.0 mg/kg, iv, Male, Sprague-Dawley
[2] = tested on: Rat; assay: concentration in plasma after dosing; details: 0.25 h; dosed: Wyeth-14643; 5.0 mg/kg; oral; Male; Sprague-Dawley
[3] = tested on: Rat; assay: concentration in plasma after dosing; details: dosed: Wyeth-14643, 2.0 mg/kg, oral, Male, Sprague-Dawley
[4] = tested on: Rat; assay: concentration in plasma after dosing; details: 3 h; dosed: Wyeth-14643; 2.0 mg/kg; oral; Male; Sprague-Dawley
[5] = tested on: Rat; assay: concentration in plasma after dosing; details: 2 h; dosed: Bis 2-Chloroethoxy Methane; 20 mg/kg; iv; Female; F344
[6] = tested on: Rat; assay: concentration in liver after dosing; details: 1 h; dosed: Bis 2-Chloroethoxy Methane; 20 mg/kg; iv; Female; F344
[7] = tested on: Rat; assay: concentration in thymus after dosing; details: 4 h; dosed: Bis 2-Chloroethoxy Methane; 20 mg/kg; iv; Male; F344
[8] = tested on: Rat; assay: concentration in liver after dosing; details: 10 min; dosed: Bis 2-Chloroethoxy Methane; 20 mg/kg; iv; Female; F344
[9] = tested on: Rat; assay: concentration in plasma after dosing; details: 2 h; dosed: Bis 2-Chloroethoxy Methane; 20 mg/kg; iv; Male; F344
[10] = tested on: Rat; assay: concentration in plasma after dosing; details: 40 min; dosed: Bis 2-Chloroethoxy Methane; 20 mg/kg; iv; Male; F344
[11] = tested on: Rat; assay: concentration in thymus after dosing; details: 5 h; dosed: Bis 2-Chloroethoxy Methane; 20 mg/kg; iv; Male; F344
[12] = tested on: Rat; assay: concentration in plasma after dosing; details: 3 h; dosed: Bis 2-Chloroethoxy Methane; 40 mg/kg; iv; Male; Harlan Sprague Dawley
[13] = tested on: Rat; assay: concentration in heart after dosing; details: 20 min; dosed: Bis 2-Chloroethoxy Methane; 20 mg/kg; iv; Male; F344
[14] = tested on: Rat; assay: concentration in plasma after dosing; details: dosed: Fluorotelomer alcohol 8+2, 12 mg/kg, oral, Male, Harlan Sprague Dawley
[15] = tested on: Rat; assay: concentration in brain after dosing; details: 12 h; dosed: Fluorotelomer alcohol 8+2; 24 mg/kg; oral; Male; Harlan Sprague Dawley
[16] = tested on: Rat; assay: concentration in plasma after dosing; details: 3 h; dosed: Fluorotelomer alcohol 8+2; 12 mg/kg; iv; Male; F344
[17] = tested on: Rat; assay: concentration in plasma after dosing; details: dosed: Fluorotelomer alcohol 8+2, 40 mg/kg, iv, Female, Harlan Sprague-Dawley
[18] = tested on: Rat; assay: concentration in plasma after dosing; details: 4 h; dosed: Di-n-butyl phthalate; 20 mg/kg; iv; Male; Sprague-Dawley
[19] = tested on: Rat; assay: concentration in plasma after dosing; details: 3 h; dosed: Di-n-butyl phthalate; 100 mg/kg; oral; Male; Sprague-Dawley
[20] = tested on: Rat; assay: concentration in plasma after dosing; details: 6 h; dosed: Di-n-butyl phthalate; 100 mg/kg; oral; Male; Sprague-Dawley
[21] = tested on: Rat; assay: concentration in plasma after dosing; details: 1 h; dosed: Di-n-butyl phthalate; 50 mg/kg; oral; Male; Sprague-Dawley
[22] = tested on: Rat; assay: concentration in kidney after dosing; details: 864 h; dosed: Perfluorodecanoic acid; 10 mg/kg; oral; Male; Harlan Sprague Dawley
[23] = tested on: Rat; assay: concentration in liver after dosing; details: 864 h; dosed: Perfluorodecanoic acid; 10 mg/kg; oral; Male; Harlan Sprague Dawley
[24] = tested on: Rat; assay: concentration in liver after dosing; details: 864 h; dosed: Perfluorodecanoic acid; 10 mg/kg; oral; Female; Harlan Sprague Dawley
[25] = tested on: Rat; assay: concentration in kidney after dosing; details: 864 h; dosed: Perfluorodecanoic acid; 10 mg/kg; oral; Female; Harlan Sprague Dawley
[26] = tested on: Rat; assay: concentration in kidney after dosing; details: 1 h; dosed: Perfluorodecanoic acid; 10 mg/kg; oral; Male; Harlan Sprague Dawley
[27] = tested on: Rat; assay: concentration in liver after dosing; details: 1 h; dosed: Perfluorodecanoic acid; 10 mg/kg; oral; Female; Harlan Sprague Dawley
[28] = tested on: Rat; assay: concentration in kidney after dosing; details: 24 h; dosed: Perfluorodecanoic acid; 10 mg/kg; oral; Female; Harlan Sprague Dawley
[29] = tested on: Rat; assay: concentration in plasma after dosing; details: 1.5 h; dosed: Primidone; 130 mg/kg; oral; Female; F344
[30] = tested on: Rat; assay: concentration in liver after dosing; details: 10 h; dosed: Thiodiglycolic Acid; 20 mg/kg; iv; Male; F344
[31] = tested on: Rat; assay: concentration in heart after dosing; details: 40 min; dosed: Thiodiglycolic Acid; 20 mg/kg; iv; Male; Harlan Sprague Dawley
[32] = tested on: Rat; assay: concentration in heart after dosing; details: 4 h; dosed: Thiodiglycolic Acid; 20 mg/kg; iv; Male; Harlan Sprague Dawley
[33] = tested on: Rat; assay: concentration in heart after dosing; details: 20 min; dosed: Thiodiglycolic Acid; 20 mg/kg; iv; Female; F344
[34] = tested on: Rat; assay: concentration in thymus after dosing; details: 40 min; dosed: Thiodiglycolic Acid; 20 mg/kg; iv; Female; Harlan Sprague Dawley
[35] = tested on: Rat; assay: concentration in thymus after dosing; details: 1 h; dosed: Thiodiglycolic Acid; 20 mg/kg; iv; Male; Harlan Sprague Dawley
[36] = tested on: human; assay: concentration in plasma after dosing; negative times count back from the end of exposure; details: dosed: trichloroethylene, 100 ppm, inhalation, duration: 4 hr, person
Procedure, shortened: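 A PubMed search, classifier screening and manual review identified published in vivo toxicokinetic studies, which together with two structured collections supplied concentration-versus-time and amount-versus-time points. Points were mostly digitised from plot screenshots with WebPlotDigitizer, otherwise copied from tables. Dose, route, subject details and medium were hand-curated from each paper, and sampling and analytical methods are those of the sources, often unreported.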

concentration in plasma ([1]; 0.5 h): 5100 ng/mL | concentration in plasma ([1]; 3 h): 342 ng/mL | concentration in plasma [2]: 2450 ng/mL | concentration in plasma ([3]; 2 h): 656 ng/mL | concentration in plasma ([3]; 7 h): 120 ng/mL | concentration in plasma [4]: 382 ng/mL
SMILES: Cc1cccc(Nc2cc(Cl)nc(SCC(=O)O)n2)c1C

SMILES: ClCCOCOCCCl [Bis 2-Chloroethoxy Methane]
concentration in plasma [5]: 188 ng/mL | concentration in liver [6]: 610 ng/g | concentration in thymus [7]: 149 ng/g | concentration in liver [8]: 973 ng/g | concentration in plasma [9]: 99.4 ng/mL | concentration in plasma [10]: 1590 ng/mL | concentration in thymus [11]: 49 ng/g | concentration in plasma [12]: 362 ng/mL | concentration in heart [13]: 7220 ng/g

concentration in plasma ([14]; 5 min): 396 ng/mL | concentration in plasma ([14]; 3 h): 196 ng/mL | concentration in brain [15]: 221 ng/g | concentration in plasma [16]: 106 ng/mL | concentration in plasma ([17]; 1 h): 2530 ng/mL | concentration in plasma ([17]; 24 h): 24.5 ng/mL
SMILES: OCCC(F)(F)C(F)(F)C(F)(F)C(F)(F)C(F)(F)C(F)(F)C(F)(F)C(F)(F)F [Fluorotelomer alcohol 8+2]

SMILES: CCCCOC(=O)c1ccccc1C(=O)O [Mono-n-butyl phthalate]
concentration in plasma [18]: 726 ng/mL | concentration in plasma [19]: 6970 ng/mL | concentration in plasma [20]: 16900 ng/mL | concentration in plasma [21]: 8650 ng/mL

SMILES: O=C(O)C(F)(F)C(F)(F)C(F)(F)C(F)(F)C(F)(F)C(F)(F)C(F)(F)C(F)(F)C(F)(F)F [Perfluorodecanoic acid]
concentration in kidney [22]: 10600 ng/g | concentration in liver [23]: 47900 ng/g | concentration in liver [24]: 59300 ng/g | concentration in kidney [25]: 16700 ng/g | concentration in kidney [26]: 10800 ng/g | concentration in liver [27]: 48000 ng/g | concentration in kidney [28]: 67300 ng/g

SMILES: CCC1(c2ccccc2)C(=O)NC(=O)NC1=O [Phenobarbital]
concentration in plasma [29]: 990 ng/mL

SMILES: O=C(O)CSCC(=O)O [Thiodiglycolic Acid]
concentration in liver [30]: 7350 ng/g | concentration in heart [31]: 2320 ng/g | concentration in heart [32]: 527 ng/g | concentration in heart [33]: 3600 ng/g | concentration in thymus [34]: 3420 ng/g | concentration in thymus [35]: 1900 ng/g

SMILES: O=C(O)C(Cl)Cl [dichloroacetic acid]
concentration in plasma ([36]; 0 h): 12 ng/mL | concentration in plasma ([36]; -2 h, during exposure): 8 ng/mL | concentration in plasma ([36]; -3 h, during exposure): 6 ng/mL
